The source of these data is ChEMBL document CHEMBL1250422 (Bioorg Med Chem, 2010).

The target in one experiment is Galectin-3 (Homo sapiens, UniProt P17931). Briefly: Binding affinity to human galectin 3 at 20 degC by competitive fluorescence polarization assay. In short, it runs like this: (§1)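 Human galectin (galectin-3, or the N-terminal domain of galectin-8 or -9) run in a competitive fluorescence polarization assay at 20 °C. Kd values were derived from inhibition of the fluorescent probe binding.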
Sequence of Galectin-3 (P17931 whole entry, the tested form may be a part): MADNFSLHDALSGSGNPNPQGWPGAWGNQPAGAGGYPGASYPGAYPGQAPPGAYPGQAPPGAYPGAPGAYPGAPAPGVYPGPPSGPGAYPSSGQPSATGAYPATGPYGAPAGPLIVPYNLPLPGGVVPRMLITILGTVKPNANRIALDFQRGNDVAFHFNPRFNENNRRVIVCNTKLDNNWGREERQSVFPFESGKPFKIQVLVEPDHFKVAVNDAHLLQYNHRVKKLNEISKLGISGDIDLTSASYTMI

The target in a further experiment is Galectin-7 (Homo sapiens, UniProt P47929). Kind of experiment: Binding affinity to human galectin 7 at 4 degC by competitive fluorescence polarization assay. In a few lines: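 Human galectin-7 was tested in a competitive fluorescence polarization assay at 4 °C because assay sensitivity is lower. Kd values were derived from inhibition of the fluorescent probe binding.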
Sequence of Galectin-7 (P47929 whole entry): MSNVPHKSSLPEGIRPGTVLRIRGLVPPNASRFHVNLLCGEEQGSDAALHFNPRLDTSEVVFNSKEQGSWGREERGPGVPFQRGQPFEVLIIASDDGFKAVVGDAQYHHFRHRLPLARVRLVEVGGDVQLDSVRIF
(In general: In fluorescence polarisation assays a small probe gives low polarisation when free and higher when bound to something large.)

A further experiment deals with T1, Galectin-8 (Homo sapiens, UniProt O00214).
T1 sequence (O00214 whole entry): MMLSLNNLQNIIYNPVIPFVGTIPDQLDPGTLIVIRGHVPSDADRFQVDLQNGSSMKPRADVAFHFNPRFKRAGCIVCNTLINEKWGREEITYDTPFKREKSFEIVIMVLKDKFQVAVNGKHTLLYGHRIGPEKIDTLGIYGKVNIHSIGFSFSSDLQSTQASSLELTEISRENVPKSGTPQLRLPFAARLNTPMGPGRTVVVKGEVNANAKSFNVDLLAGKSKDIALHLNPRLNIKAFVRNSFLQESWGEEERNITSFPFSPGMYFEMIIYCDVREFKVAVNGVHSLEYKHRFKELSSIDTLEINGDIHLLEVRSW
Kind of experiment: Binding affinity to human galectin 8 N-terminal domain at 20 degC by competitive fluorescence polarization assay. In short, it runs like this:
as §1

The next experiment has as its target Galectin-9 (Homo sapiens, UniProt O00182). Briefly: Binding affinity to human galectin 9 N-terminal domain at 20 degC by competitive fluorescence polarization assay. In short, it runs like this: as §1

Where only a bound is given, the exact number is not on record here.

Sequence of Galectin-9 (O00182 whole entry, the tested form may be a part): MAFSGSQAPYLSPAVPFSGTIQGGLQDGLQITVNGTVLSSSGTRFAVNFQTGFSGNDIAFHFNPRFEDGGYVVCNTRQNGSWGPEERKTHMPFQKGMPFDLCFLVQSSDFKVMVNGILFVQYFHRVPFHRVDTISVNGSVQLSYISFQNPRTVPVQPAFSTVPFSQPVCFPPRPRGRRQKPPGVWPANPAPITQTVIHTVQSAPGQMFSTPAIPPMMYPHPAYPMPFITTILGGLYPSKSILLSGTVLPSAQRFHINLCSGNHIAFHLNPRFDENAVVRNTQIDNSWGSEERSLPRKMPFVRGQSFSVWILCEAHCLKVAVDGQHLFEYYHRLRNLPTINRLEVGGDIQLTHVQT

On to `COc1cccc(-c2cn([C@H]3[C@@H](O)[C@@H](CO)O[C@@H](SC)[C@@H]3O)nn2)c1`, for which the dissociation constant (Kd) was 130 µM at Galectin-3, 2800 µM at Galectin-7, over 5000 µM at Galectin-8 and 2100 µM at Galectin-9.

On to `COC(=O)c1cn([C@H]2[C@@H](O)[C@@H](CO)O[C@@H](SC)[C@@H]2O)nn1`, for which the Kd is 1300 µM on Galectin-3, over 5000 µM on Galectin-7, over 5000 µM at Galectin-8 and 430 µM on Galectin-9.

As for `CS[C@@H]1O[C@H](CO)[C@H](O)[C@H](n2cc(C3(O)CCCCC3)nn2)[C@H]1O`, the Kd on Galectin-3 was 1600 µM; on Galectin-7, over 5000 µM; on Galectin-8 it was over 5000 µM; on Galectin-9, 1000 µM.

As for `O=C(NCCc1ccccc1)c1cn([C@H]2[C@@H](O)[C@@H](CO)O[C@@H](S[C@@H]3O[C@H](CO)[C@H](O)[C@H](n4cc(C(=O)NCCc5ccccc5)nn4)[C@H]3O)[C@@H]2O)nn1`, the dissociation constant (Kd) was 0.15 µM at Galectin-3, 2 µM on Galectin-7, 20 µM at Galectin-8 and 1.1 µM at Galectin-9.

`CO[C@@H]1O[C@H](CO)[C@@H](O[C@@H]2O[C@H](CO)[C@H](O)[C@H](n3cc(C(=O)Nc4cccc5ccccc45)nn3)[C@H]2O)[C@H](O)[C@H]1NC(C)=O`: the dissociation constant (Kd) on Galectin-3 was 0.66 µM; at Galectin-7, 83 µM; on Galectin-8, over 2000 µM; at Galectin-9, 13 µM.

On to `CO[C@@H]1O[C@H](CO)[C@@H](O[C@@H]2O[C@H](CO)[C@H](O)[C@H](O)[C@H]2O)[C@H](O)[C@H]1NC(C)=O`, for which the Kd was determined as 59 µM at Galectin-3, 5500 µM at Galectin-7, 1000 µM at Galectin-8 and 490 µM at Galectin-9.

As to `CO[C@@H]1O[C@H](CO)[C@@H](O[C@@H]2O[C@H](CO)[C@H](O)[C@H](n3cc(C(=O)NCc4ccccc4)nn3)[C@H]2O)[C@H](O)[C@H]1NC(C)=O`, the dissociation constant (Kd) on Galectin-3 was 1.5 µM; on Galectin-7, 74 µM; on Galectin-8, over 2000 µM; at Galectin-9, 12 µM.

In the case of `CS[C@@H]1O[C@H](CO)[C@H](O)[C@H](n2cc(-c3ccccc3)nn2)[C@H]1O`, the Kd on Galectin-3 is 150 µM; on Galectin-7, 1700 µM; on Galectin-8, over 5000 µM; at Galectin-9, 1300 µM.

For `CS[C@@H]1O[C@H](CO)[C@H](O)[C@H](n2nncc2S(=O)(=O)c2ccc(C)cc2)[C@H]1O`, the dissociation constant Kd at Galectin-3 was over 5000 µM; on Galectin-9 it was 1600 µM.

Take `CCCCNC(=O)c1cn([C@H]2[C@@H](O)[C@@H](CO)O[C@@H](S[C@@H]3O[C@H](CO)[C@H](O)[C@H](n4cc(C(=O)NCCCC)nn4)[C@H]3O)[C@@H]2O)nn1`: the Kd on Galectin-3 came to 0.029 µM; on Galectin-7, 5.4 µM; at Galectin-8 it was 58 µM; on Galectin-9, 1.1 µM.

On to `COc1ccc(-c2cn([C@H]3[C@@H](O)[C@@H](CO)O[C@@H](SC)[C@@H]3O)nn2)cc1`, for which the equilibrium dissociation constant (Kd) on Galectin-3 is 260 µM; on Galectin-7 it was 2000 µM; at Galectin-9, over 5000 µM.

On to `CO[C@@H]1O[C@H](CO)[C@@H](O[C@@H]2O[C@H](CO)[C@H](O)[C@H](NC(=O)c3ccc4ccccc4c3)[C@H]2O)[C@H](O)[C@H]1NC(C)=O`, for which the dissociation constant Kd was 0.48 µM at Galectin-3, over 100 µM on Galectin-7, over 100 µM at Galectin-8 and over 100 µM on Galectin-9.

In the case of `CS[C@@H]1O[C@H](CO)[C@H](O)[C@H](n2cc(C(=O)NCCN3CCOCC3)nn2)[C@H]1O`, the equilibrium dissociation constant (Kd) was 520 µM on Galectin-3, over 5000 µM at Galectin-7, over 5000 µM at Galectin-8 and 470 µM on Galectin-9.

As for `CC(O)CNC(=O)c1cn([C@H]2[C@@H](O)[C@@H](CO)O[C@@H](S[C@@H]3O[C@H](CO)[C@H](O)[C@H](n4cc(C(=O)NCC(C)O)nn4)[C@H]3O)[C@@H]2O)nn1` (some centres undefined), the Kd at Galectin-3 was found to be 0.12 µM; at Galectin-7, 5 µM; on Galectin-8, 58 µM; at Galectin-9 it was 2.1 µM.

As for `O=C(NCc1ccccc1)c1cn([C@H]2[C@@H](O)[C@@H](CO)O[C@@H](S[C@@H]3O[C@H](CO)[C@H](O)[C@H](n4cc(C(=O)NCc5ccccc5)nn4)[C@H]3O)[C@@H]2O)nn1`, the equilibrium dissociation constant (Kd) amounted to 0.39 µM on Galectin-3, 8.3 µM at Galectin-7, 47 µM at Galectin-8 and 0.53 µM on Galectin-9.

Turning to `CS[C@@H]1O[C@H](CO)[C@H](O)[C@H](n2cc(-c3cccnc3)nn2)[C@H]1O`, the dissociation constant Kd at Galectin-3 worked out at 1900 µM; at Galectin-8, 670 µM; on Galectin-9 it was 1600 µM.

Take `CNC(=O)c1cn([C@H]2[C@@H](O)[C@@H](CO)O[C@@H](O[C@H]3[C@H](O)[C@@H](NC(C)=O)[C@H](OC)O[C@@H]3CO)[C@@H]2O)nn1`: the Kd is 130 µM at Galectin-7, over 2000 µM on Galectin-8 and 73 µM on Galectin-9.

With `CCCc1cn([C@H]2[C@@H](O)[C@@H](CO)O[C@@H](SC)[C@@H]2O)nn1`, the Kd is over 5000 µM on Galectin-3, 2200 µM on Galectin-7, over 5000 µM on Galectin-8 and over 5000 µM on Galectin-9.

Regarding `CNC(=O)c1nnn([C@H]2[C@@H](O)[C@@H](CO)O[C@@H](SC)[C@@H]2O)c1C(=O)NC`, the dissociation constant (Kd) on Galectin-3, on Galectin-7 and on Galectin-9 was over 5000 µM each time.

In the case of `CS[C@@H]1O[C@H](CO)[C@H](O)[C@H](n2cc(-c3ccccc3F)nn2)[C@H]1O`, the Kd on Galectin-3 was 200 µM; at Galectin-7, over 2000 µM; on Galectin-8, over 5000 µM; on Galectin-9, 1700 µM.

As to `CS[C@@H]1O[C@H](CO)[C@H](O)[C@H](n2nnc(C(N)=O)c2N)[C@H]1O`, the equilibrium dissociation constant (Kd) was over 2000 µM on Galectin-3, 2700 µM on Galectin-7, over 5000 µM at Galectin-8 and over 5000 µM on Galectin-9.

As to `CS[C@@H]1O[C@H](CO)[C@H](O)[C@H](n2cc(-c3cccc4ccccc34)nn2)[C@H]1O`, the Kd on Galectin-3 was 120 µM; at Galectin-7, 810 µM; on Galectin-8 it was over 5000 µM; at Galectin-9 it was 690 µM.

As for `CS[C@@H]1O[C@H](CO)[C@H](O)[C@H](n2ccnn2)[C@H]1O`, the dissociation constant Kd was over 5000 µM at Galectin-3, 2400 µM on Galectin-7, over 5000 µM on Galectin-8 and over 5000 µM on Galectin-9.

On to `CS[C@@H]1O[C@H](CO)[C@H](O)[C@H](n2cc(C(=O)NCc3ccccc3)nn2)[C@H]1O`, for which the results for the Kd at Galectin-7, on Galectin-8 and on Galectin-9 were 2100 µM, over 5000 µM and 540 µM, respectively.

Regarding `CS[C@@H]1O[C@H](CO)[C@H](O)[C@H](n2cc(S(=O)(=O)c3ccc(C)cc3)nn2)[C@H]1O`, the Kd at Galectin-3 stood at 130 µM; at Galectin-7 it was 2000 µM; on Galectin-9, 330 µM.

Regarding `CNC(=O)c1cn([C@H]2[C@@H](O)[C@@H](CO)O[C@@H](S[C@@H]3O[C@H](CO)[C@H](O)[C@H](n4cc(C(=O)NC)nn4)[C@H]3O)[C@@H]2O)nn1`, the Kd worked out at 0.12 µM on Galectin-3, 8 µM at Galectin-7, 81 µM on Galectin-8 and 0.91 µM on Galectin-9.

For the molecule `CS[C@@H]1O[C@H](CO)[C@H](O)[C@H](n2cc(CO)nn2)[C@H]1O`, the Kd on Galectin-3 was over 5000 µM; at Galectin-7 it was 2500 µM; on Galectin-8, over 5000 µM; on Galectin-9, over 5000 µM.

Consider `COc1cc(OC)cc(C(=O)N[C@@H]2[C@@H](O)[C@@H](S[C@@H]3O[C@H](CO)[C@H](O)[C@H](NC(=O)c4cc(OC)cc(OC)c4)[C@H]3O)O[C@H](CO)[C@@H]2O)c1`, for which the Kd on Galectin-3 amounted to 0.05 µM; on Galectin-7, 2.8 µM; at Galectin-8 it was 100 µM; on Galectin-9, 1.8 µM.

In the case of `C=CCNC(=O)c1cn([C@H]2[C@@H](O)[C@@H](CO)O[C@@H](S[C@@H]3O[C@H](CO)[C@H](O)[C@H](n4cc(C(=O)NCC=C)nn4)[C@H]3O)[C@@H]2O)nn1`, the dissociation constant Kd on Galectin-3 was 0.065 µM; at Galectin-7, 3.4 µM; on Galectin-8, 66 µM; at Galectin-9, 0.74 µM.

`CO[C@@H]1O[C@H](CO)[C@H](O)[C@H](O)[C@H]1O`: the dissociation constant Kd at Galectin-7 was 4800 µM; at Galectin-9, 3300 µM.

Turning to `CCCCNC(=O)c1cn([C@H]2[C@@H](O)[C@@H](CO)O[C@@H](SC)[C@@H]2O)nn1`, the dissociation constant Kd was 150 µM on Galectin-3, 1100 µM on Galectin-7, over 5000 µM at Galectin-8 and 640 µM at Galectin-9.

For `CS[C@@H]1O[C@H](CO)[C@H](O)[C@H](n2cc(C(=O)NCCCO)nn2)[C@H]1O`, the Kd was 360 µM at Galectin-3, 1500 µM at Galectin-7, over 5000 µM on Galectin-8 and 1900 µM on Galectin-9.

Regarding `COCCNC(=O)c1cn([C@H]2[C@@H](O)[C@@H](CO)O[C@@H](S[C@@H]3O[C@H](CO)[C@H](O)[C@H](n4cc(C(=O)NCCOC)nn4)[C@H]3O)[C@@H]2O)nn1`, the Kd on Galectin-3 was 0.25 µM; on Galectin-7 it was 4.7 µM; at Galectin-8, 90 µM; at Galectin-9, 2.3 µM.

`CNC(=O)c1cn([C@H]2[C@@H](O)[C@@H](CO)O[C@@H](SC)[C@@H]2O)nn1`: the values for the Kd at Galectin-8 and at Galectin-9 were over 5000 µM and 1100 µM, respectively.

Usually Kd stands for a measure of binding affinity in units of concentration. Read a high Kd as weaker binding.
